Laboratory results reported in ChEMBL document CHEMBL4513216, “Probing the Open Global Health Chemical Diversity Library for Multistage-Active Starting Points for Next-Generation Antimalarials” (ACS Infect Dis, 2020).

Assay: Toxicity liver stage against HepG2, at 10uM
Format: cell-based
Design: test concentration 10 uM, cell line HepG2-A16-CD81EGFP
Details: human, HepG2-A16-CD81EGFP cells; read-out: INHIBITION
How it was run: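 Uninfected HepG2-A16-CD81EGFP cells, 3 × 10^3 per well, 1536-well, plated on prespotted compound at 10 μM final, parasite-free screening media added to match infected plates; puromycin 10 μM positive, DMSO 0.5% negative; run in parallel with 48 h PbLuc assay at 37 °C, 5% CO2; viability by CellTiter-Glo luminescence, normalized to controls.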

With Cc1[nH]c(=O)[nH]c(=O)c1CN1CCCC(CCc2ccccc2)C1 (stereo not drawn) the cytotoxicity at 10 µM was -11.4%.
Work on CCOc1ccc(CC(=O)Nc2cnccc2SCCCO)cc1 yielded a cytotoxicity at 10 µM of 7.94%.
Cc1nc(C2CCCN2C(=O)Cn2cncn2)no1 (stereo not drawn) gave a cytotoxicity at 10 µM of -2.51%.
CC(C)NC(=O)C1CN(C(=O)Cc2ccccc2)CC12CCOCC2 (stereo not drawn) gave a cytotoxicity at 10 µM of 5.31%.
With Cc1cc(C(=O)N2CCn3cc(CN(C)C)nc3C2)no1 the cytotoxicity at 10 µM was -80.5%.
Compound CN(C)c1nccc(CNC(=O)NCc2ccco2)n1 has a cytotoxicity at 10 µM of -2.48%.
In the case of Nc1ncc(-c2ccc(NC(=O)[C@@H]3CCCCN3)cc2)cn1, the cytotoxicity at 10 µM is reported as -4.44%.
COC1CC2(CCN(Cc3ccc4c(c3)OCO4)CC2)C1 showed a cytotoxicity at 10 µM of 3.07%.
With O=C(NCCC(O)c1cccs1)c1ccc(Br)o1 (stereo not drawn) the cytotoxicity at 10 µM was -15.2%.
Work on Cc1nnc(CN(Cc2cccc(Br)c2)C2CC2)o1 yielded a cytotoxicity at 10 µM of 3.94%.
In the case of N#CC(NC(=O)CCCOc1cccnc1)c1ccc(F)cc1F (stereo not drawn), the cytotoxicity at 10 µM is reported as 8.23%.
CCn1nccc1C(=O)NC(Cn1cccn1)C(C)(C)C (stereo not drawn) showed a cytotoxicity at 10 µM of -9.24%.
In the case of CC(C)c1ccc(CN2CCN(C(=O)c3cc(C4CC4)[nH]n3)CC2)cc1, the cytotoxicity at 10 µM is reported as 39.7%.
COC(=O)c1cccc(S(=O)(=O)Nc2ccc(Cl)c(C(N)=O)c2)c1 gave a cytotoxicity at 10 µM of 7.31%.
In the case of CC(C)c1ncc2c(n1)CN(Cc1cccc3c1OCCO3)CC2, the cytotoxicity at 10 µM is reported as -4.34%.
In the case of CN(Cc1ccon1)c1nc(-c2ccccn2)nc2c1CCNCC2, the cytotoxicity at 10 µM is reported as -2.45%.
With COc1cc(F)cc(NC(=O)NCc2cccc(N(C)C)n2)c1 the cytotoxicity at 10 µM was 25%.
In the case of COc1ccccc1C1CCN(C(=O)CN2C(=O)OC(C)(C)C2=O)CC1, the cytotoxicity at 10 µM is reported as 8.12%.
Cc1nc(O)cc(C2CCN(Cc3ccc(F)c(F)c3)C2)n1 (stereo not drawn) showed a cytotoxicity at 10 µM of -11.3%.
In the case of O=C(c1cc(F)ccc1F)C1CCN(C(=O)c2ccccn2)CC1, the cytotoxicity at 10 µM is reported as 2.6%.
CCCn1cc(S(=O)(=O)N(C)Cc2nonc2C)c(C)n1 gave a cytotoxicity at 10 µM of 12.7%.
For Cc1ccc2c(c1)CCCN2C(=O)c1cncc(Br)c1, the cytotoxicity at 10 µM was -8.79%.
With N#Cc1ccc(S(=O)(=O)Nc2ccccc2C#N)cn1 the cytotoxicity at 10 µM was -2.93%.
In the case of COCc1cncc2c1CCN(C(=O)c1cscn1)C2, the cytotoxicity at 10 µM is reported as -104%.
Work on Cc1nc(C)c(CN2CCC(N(C)Cc3nnc(C4CC4)o3)C2)s1 (stereo not drawn) yielded a cytotoxicity at 10 µM of -4.18%.
With CC(C)(C)OC(=O)N1CCCCC(NC(=O)CCc2cccnc2)C1 (stereo not drawn) the cytotoxicity at 10 µM was 17.5%.
With CN(C)CC1CN(Cc2nc(-c3ccccn3)no2)CCO1 (stereo not drawn) the cytotoxicity at 10 µM was -5.8%.
O=C(CN1CCS(=O)(=O)CC1)NCc1ccccc1F gave a cytotoxicity at 10 µM of 6.32%.
In the case of Cc1noc(C)c1-c1cncc(C2CCCN2Cc2nccs2)n1 (stereo not drawn), the cytotoxicity at 10 µM is reported as -14.2%.
Compound CCc1nnc(CN2CCN(CC(O)c3ccccc3)CC2)o1 (stereo not drawn) has a cytotoxicity at 10 µM of -12.3%.
COc1cccc(OCCN2CC[C@@](O)(C3CCOCC3)[C@H](C)C2)c1 gave a cytotoxicity at 10 µM of -7.03%.
For Oc1cc(C2CCNCC2)nc(-c2ccsc2)n1, the cytotoxicity at 10 µM was 4.06%.
Work on Cc1ccc(-n2c(SCC(=O)O)nnc2-c2ccccc2)cc1 yielded a cytotoxicity at 10 µM of -19.3%.
In the case of C[C@@H]1CN(c2nc(O)cc(Cc3ccccc3F)n2)C[C@H](C)O1, the cytotoxicity at 10 µM is reported as 5.31%.
Work on CNc1nc(C(=O)NCC2CCOc3ccccc3C2)cs1 (stereo not drawn) yielded a cytotoxicity at 10 µM of 2.53%.
COCCC(=O)N(C)CCC1=CCN(C)CC1 showed a cytotoxicity at 10 µM of -6.93%.
With CN(C)C(=O)N1CC2(CCNCC2)c2cc(Cl)ccc21 the cytotoxicity at 10 µM was -69.8%.
For Cn1ccnc1CCC1CCCCN1Cc1nccn1C (stereo not drawn), the cytotoxicity at 10 µM was 8.13%.
Compound O=C(NCCc1cc(F)ccc1F)NC(CO)c1ccccc1 (stereo not drawn) has a cytotoxicity at 10 µM of 8.78%.
CCn1cnnc1C1CCN(C(=O)c2ccc3ccccc3n2)CC1 showed a cytotoxicity at 10 µM of 6.13%.
O=c1[nH]nc2c(N3CCOCC3)nccn12 showed a cytotoxicity at 10 µM of 9.73%.
Work on COc1ccccc1C(C)(C)NC(=O)NC1CCC(O)CC1 (stereo not drawn) yielded a cytotoxicity at 10 µM of -3.6%.
Cc1noc(-c2ccc(N[C@H]3CCCCNC3=O)nc2)n1 showed a cytotoxicity at 10 µM of 0.913%.
Work on CCCc1nc(C(=O)NCCN2CCC(c3ccccc3C)C2)cs1 (stereo not drawn) yielded a cytotoxicity at 10 µM of -37.9%.
With CC1CN(CC(=O)NCCc2ccccc2)CCN1c1nccs1 (stereo not drawn) the cytotoxicity at 10 µM was -2.79%.
Work on CCC(NC(=O)C1CCN(S(C)(=O)=O)CC1)c1ccc(OC)cc1 (stereo not drawn) yielded a cytotoxicity at 10 µM of -1.82%.
In the case of COc1cccn(Cc2nnc(-c3cccnc3)o2)c1=O, the cytotoxicity at 10 µM is reported as 7.99%.
Compound Fc1ccc(CCN2CCC(c3nnc(-c4cccnc4)o3)CC2)cc1 has a cytotoxicity at 10 µM of 6.59%.
For CN(Cc1ccccc1)CC(O)Cn1cnc2c(cnn2C)c1=O (stereo not drawn), the cytotoxicity at 10 µM was 1.53%.
In the case of Cc1ccc(-c2cnnc(N3CCCC3c3nccs3)n2)o1 (stereo not drawn), the cytotoxicity at 10 µM is reported as 3.04%.
For Cn1cnc2cc(NC(=O)c3n[nH]c4c3CCC4)ccc21, the cytotoxicity at 10 µM was -0.806%.
In the case of CN(CC(=O)N1CCN(c2ccccn2)CC1)c1ccc(Cl)cn1, the cytotoxicity at 10 µM is reported as -2.3%.
In the case of Cc1ccc(C(=O)O)cc1CNC(=O)CN1CC(C)(C)[C@@](C)(O)C1, the cytotoxicity at 10 µM is reported as -6.03%.
Compound O=S(=O)(CCN1CCc2c(ncn2C2CC2)C1)c1ccccc1 has a cytotoxicity at 10 µM of -14.5%.
COc1ccccc1OC1CCN(c2nc(N)nc3[nH]cnc23)CC1 gave a cytotoxicity at 10 µM of 2.94%.
CC(C)n1ccnc1C1CCN(C(=O)c2ccc(SCCO)cc2)CC1 gave a cytotoxicity at 10 µM of -0.232%.
For Cc1ncc(C(=O)NCCNC(=O)c2ccccc2)s1, the cytotoxicity at 10 µM was -3.67%.
c1ccc(-c2ncc(CN3CCC4(CCNCC4)C3)cn2)cc1 gave a cytotoxicity at 10 µM of -5.71%.
Work on Cc1ccc(C(C)NC(=O)CCc2cnn(C)c2)cc1F (stereo not drawn) yielded a cytotoxicity at 10 µM of -0.348%.
COc1ncccc1CNCc1c(C(C)C)nn(C)c1OC showed a cytotoxicity at 10 µM of -1.68%.
CCn1nc(C)c(-c2cncn2CCN(C)C2CCCC2)c1C gave a cytotoxicity at 10 µM of 4.83%.
CO[C@H]1CN(Cc2cc(Cn3cncn3)c(C)cc2C)CC[C@H]1N showed a cytotoxicity at 10 µM of -7.29%.
Work on CCC(CC)C(=O)NS(=O)(=O)CCc1ccccc1 yielded a cytotoxicity at 10 µM of 1.76%.
Compound COCCC(=O)N1CC2(CCN(Cc3ccoc3)C2)C1 has a cytotoxicity at 10 µM of 8.47%.
O=C(C[C@@H]1COC[C@H]2CN(C(=O)c3cccnc3)C[C@@H]12)N1CCOCC1 showed a cytotoxicity at 10 µM of -105%.
In the case of CN(Cc1cccnc1)[C@@H]1CN(CC2CC2)[C@@H]2CCCO[C@H]12, the cytotoxicity at 10 µM is reported as -1.48%.
With COCCN1CCC2(CC1)CC1(CCN(S(C)(=O)=O)CC1)N(C)C2=O the cytotoxicity at 10 µM was 0.964%.
CNS(=O)(=O)c1cccc(CNc2nccc(C(F)(F)F)n2)c1 gave a cytotoxicity at 10 µM of 17.2%.
Work on Cc1nc(CN2CCC(CNC(=O)NCCC3CCC3)CC2)oc1C yielded a cytotoxicity at 10 µM of -0.5%.
O=C(CCCc1nc2ccccc2[nH]1)N1CCCC1c1ccccn1 (stereo not drawn) showed a cytotoxicity at 10 µM of 0.219%.
Compound CNC(=O)c1cc2c(s1)CCN(C(=O)CCC1CCCN(C)C1)C2 (stereo not drawn) has a cytotoxicity at 10 µM of -29.3%.
In the case of CN(CC(=O)N1CCN(c2ncccn2)CC1)c1ccc(Cl)cn1, the cytotoxicity at 10 µM is reported as -9.65%.
In the case of Oc1nc(N2CCOCC2)nc2c1CCN(Cc1ccccc1)CC2, the cytotoxicity at 10 µM is reported as -4.03%.
c1cncc(OC[C@]23COC[C@H]2CN(C2CCOCC2)C3)c1 showed a cytotoxicity at 10 µM of 8.61%.
With CCc1sc(-c2nnc(CNCCn3cccn3)o2)cc1C the cytotoxicity at 10 µM was 5.05%.
In the case of CC(=O)N1CCC2(CC1)C(=O)N(c1ccc(C)nc1)CCN2CC(C)C, the cytotoxicity at 10 µM is reported as 22.2%.
With CNC(=O)C1CCN(CC(=O)Nc2cc(C(C)C)no2)CC1 the cytotoxicity at 10 µM was -8.01%.
For Nc1c(N2CCCC2)ncnc1N1CCOCC1, the cytotoxicity at 10 µM was 12.8%.
Work on CC(OCC1CC1)C(=O)N1CCCN(c2nc3ccccc3[nH]2)CC1 (stereo not drawn) yielded a cytotoxicity at 10 µM of -0.657%.
Compound COc1cc(C2CC(=O)Nc3c2nc2n3CCCC2)ccc1O (stereo not drawn) has a cytotoxicity at 10 µM of -4.27%.
O=S(=O)(NCC1(O)CCOCC1)c1ccccc1Br gave a cytotoxicity at 10 µM of -5.93%.
CN1CCN(C2CCN(CC(O)c3ccccc3)CC2)C1=O (stereo not drawn) gave a cytotoxicity at 10 µM of 1.76%.
Work on Cc1nnnn1-c1cc(NCc2cc(C#N)ccc2F)ccc1F yielded a cytotoxicity at 10 µM of 0.685%.
